This is a sample that favours compounds with a hit; in the whole collection about 1.6% have one here.
FLuc stim CS = affects firefly luciferase, flagging false hits in luciferase stimulation screens | activation factor at 10 µM | 200,000 tested, under 10 active | P08659 | ATPlite luciferase biochemical, luminescence, 10 min; 0 = ATP-free wells, 1 = DMSO control;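 active means luciferase activation factor, scaled between plate controls, of at least 2 with compound at 10 µM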
Target sequence (P08659 whole entry, looked up): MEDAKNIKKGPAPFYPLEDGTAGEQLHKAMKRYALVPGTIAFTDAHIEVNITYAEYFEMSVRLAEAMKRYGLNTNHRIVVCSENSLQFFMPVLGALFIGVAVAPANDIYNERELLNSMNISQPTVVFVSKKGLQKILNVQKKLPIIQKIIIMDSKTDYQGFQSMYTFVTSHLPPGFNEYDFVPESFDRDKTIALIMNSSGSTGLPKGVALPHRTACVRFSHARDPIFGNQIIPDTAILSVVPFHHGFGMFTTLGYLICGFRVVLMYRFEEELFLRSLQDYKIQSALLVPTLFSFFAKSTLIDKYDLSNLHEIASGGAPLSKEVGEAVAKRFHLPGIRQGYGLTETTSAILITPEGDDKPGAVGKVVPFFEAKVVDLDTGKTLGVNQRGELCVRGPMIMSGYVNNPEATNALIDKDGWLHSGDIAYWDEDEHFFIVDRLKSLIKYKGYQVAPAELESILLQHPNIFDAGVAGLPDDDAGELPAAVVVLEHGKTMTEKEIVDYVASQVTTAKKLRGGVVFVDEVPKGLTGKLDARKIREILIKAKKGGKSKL
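Material: Luciferase/luciferin reagent mix | Doses: Test compounds dosed from 2 mM stocks in 100% DMSO | Timing: 10 min incubation after luciferase reagent addition, room temperature | Measured by: Luminescence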
PPC-1+TRAIL kill = kills PPC-1 cancer cells in the presence of TRAIL | AID 1443 | cell killing (% activity), % at 4 µM or 5 µM | 220,000 compounds, 0.41% hits | PPC-1 cells + TRAIL, ATPLite viability luminescence;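 active means cell killing above 50% in the first pass at 4 µM, then a duplicate retest at 5 µM averaging 50% or more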;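 further: plate controls were cells with TRAIL plus DMSO for no effect and medium-only wells lacking cells for full effect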
C8 TRAIL sens = sensitizes caspase-8 expressing cells to TRAIL; NB7+C8 cells + TRAIL, ATPlite viability luminescence; inhibition (viability loss, TRAIL sensitization), % at 10 µM; 360,000 compounds, 1% hits; AID 624354;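 active means compounds causing at least 50% loss of cell viability in the single-dose screen, relative to plate controls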
FLuc inh counter = inhibits firefly luciferase, flagging false hits in luciferase inhibition screens. 200,000 compounds, 1.5% hits. ATPLite firefly luciferase biochemical luminescence, 10 min. AID 1006. inhibition, % at 10 µM;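 active means inhibition above about 50% when tested at 10 µM, limit read from the data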
An asterisk follows results filed as active; nt = no result given.

SMILES	FLuc stim CS	PPC-1+TRAIL kill	C8 TRAIL sens	FLuc inh counter
CNS(=O)(=O)c1cccc(C(=O)OCC(=O)c2cc(C)n(CC3CCCO3)c2C)c1 (configuration not stated)	nt	nt	62.3*	nt
O=C1/C(=C/c2cccnc2)CC/C1=C\c1cccnc1	0.7	-6.5	17.2	32.8
COc1cccc(C(=O)Oc2c(CN3CCOCC3)cc(Cl)c3cccnc23)c1	1.1	14.7	45.6*	-6.4
CN(C)S(=O)(=O)c1ccc2nc(NC(=O)c3cccs3)sc2c1	0.4	49.1	47.3	63.6*
COc1ccc(C2CC(c3ccc(Br)cc3)=NN2C(=O)CSC2=NN3CCCC(=O)N=C3S2)cc1 (configuration not stated)	nt	nt	93.3*	nt
CCN(CC)CCCNC(=O)C1c2ccccc2C(=O)N(CCOC)C1c1ccc(F)cc1 (configuration not stated)	1	-6.9	-3.4	-4.7
COc1ccc(S(=O)(=O)N2CCCCC2)cc1N(C)S(=O)(=O)c1ccccc1	nt	nt	6.2	nt
CCc1ccc(OCC(=O)NNC(=O)C2CCC2)cc1	nt	nt	14.8	nt
CCCN1CCC(=O)N([C@H](CSc2ccc(C)cc2)CC(C)C)CC1	nt	4.7	13.7	nt
O=C(/C(=C/c1ccc(Cl)cc1)c1nc2ccccc2[nH]1)c1ccccc1	1	23.9	77.9*	1.4
CCOC(=O)C(=O)N=Nc1c(O)n(C)c2ccccc12	1	-3.5	-5.6	-4.3
O/N=C1\CC/C(=N\O)c2nn(-c3ccccc3Cl)nc21	1.1	12.5	-6.4	-7.6
C/C(=N\NC(=O)c1c(Cl)c(C)nn1C)c1ccc(NC(=O)COc2ccc(Cl)cc2C)cc1	1	5.0	25.7	-4.2
Cc1ccc(-c2nc(NC(=O)c3nn(C)cc3[N+](=O)[O-])sc2C)cc1C	1.1	23.9	94.7*	-9.4
COc1ccc(CN(C(=O)CSc2nnc(-c3ccccc3C)o2)c2ccc(F)cc2)cc1	1	28.3	95.0*	-3.5
Cc1ccoc1C(=O)Nc1ccc2ccccc2c1	nt	nt	53.5*	nt
COC(=O)C1C(=O)c2c([nH]c(C(=O)OC3CCCCC3)c2C)CC1C (configuration not stated)	0.7	38.3	30.2	25.1
Cc1cc(/C=N/NC(=O)c2ccncc2)c(C)n1-c1ccccc1	0.3	20.4	14.4	69.7*
CCN1CCN(Cc2ccc(NC(=O)c3cc(NC(=O)c4cc(-c5ccc(OC)cc5)n[nH]4)cc(OC)c3)cc2C(F)(F)F)CC1	nt	31.2	87.6*	nt
Cc1ccc(C=Nc2ccccc2C(N)=O)o1	0.5	35.3	-5.2	53.9*
CC1(C)Oc2ccc(NC(=O)c3ccco3)cc2O1	0.4	28.0	27.6	63.4*
COc1cc(OC)c2c(c1)OC(c1ccc(OC)c(OC)c1)C(O)C2=O (configuration not stated)	1.1	-1.1	-0.7	-6.9
Cc1cccc(-c2cc3c(nn2)-c2ccccc2C3=O)c1	0.4	35.2	44.7	61.7*
COc1cc(NC(=O)c2cc3cccc(OC)c3o2)cc(C(=O)Nc2cccc(C(F)(F)F)c2)c1	nt	31.8	51.2*	nt
Cc1cccc(C)c1NC(=O)CN1CCCC1	nt	nt	6.2	nt
SMILES	FLuc stim CS	PPC-1+TRAIL kill	C8 TRAIL sens	FLuc inh counter
Cc1ccc(-n2nc3c(n2)/C(=N/O)CC/C3=N\O)cc1	0.3	10.9	36.7	66.9*
Clc1ccccc1-c1nnc(-c2ccc3c(c2)OCO3)o1	0.2	47.4	55.9*	79.9*
CNC[C@@H]1Oc2c(NC(=O)Nc3ccccc3)cccc2C(=O)N([C@@H](C)CO)C[C@H]1C	nt	nt	-6.1	nt
CCCCC(=O)Nc1cccc(NC(=O)c2ccc(Br)o2)c1	1	19.5	-0.5	-4.5
CN(C)S(=O)(=O)c1cccc(NC(=O)c2ccccc2SCC(=O)N2CCCC2)c1	nt	nt	-14.2	nt
CCn1c(C)cc(C(=O)COC(=O)c2ccccc2[N+](=O)[O-])c1C	nt	nt	93.2*	nt
O=c1oc2ccccc2cc1-c1nc(-c2ccccc2)no1	0.3	24.2	8.4	74.8*
O=C(Nc1ccccc1Cl)c1cc2ccccc2o/c1=N\O	nt	nt	6.8	nt
CCn1c2c(c(=N)c3c1CCC3)CCC2	1.1	11.5	25.5	-8.8
CC1=NN(c2ccc([N+](=O)[O-])cc2)C(=O)/C1=C\N(C)C	0.5	26.0	4.8	51.7*
CCOc1ccccc1Nc1nc(-c2cccnc2)cs1	nt	nt	-6.3	nt
Nc1c(C(=O)NCc2ccc(Cl)cc2)sc2nc3c(c(C(F)(F)F)c12)CCC3	1.1	25.6	-3.9	-9.4
COc1ccccc1N1CCN(c2ccc3ccccc3n2)CC1	nt	nt	48.0*	nt
Nc1c(C(=O)Nc2nc3ccccc3s2)sc2nc(-c3cccs3)ccc12	0.8	23.8	95.9*	16.5
CCn1nnc(NC(=O)c2ccc(Br)o2)n1	nt	nt	-8.3	nt
CSc1cc(-c2ccc(Cl)cc2)n(Cc2ccccc2)c(=O)c1C#N	1.1	14.8	75.0*	-8.8
Cc1cc(O)c(/C=N/Nc2ccc(Cl)cc2)c(=O)o1	0.1	-4.1	-0.6	89.2*
C=CCn1c(CCSCc2ccccc2)n[nH]c1=S	1	28.2	5.5	-3.8
CCN(CC)CCN(C(=O)c1ccc(C(=O)c2ccccc2)cc1)c1nc2cc3c(cc2s1)OCO3	nt	nt	-3.1	nt
c1ccc(-c2ccc(-c3cn4c(n3)CCC4)cc2)cc1	0.3	49.8	71.7*	65.2*
O=C(O)c1cc(NC(=O)c2ccc3c(c2)C(=O)N(Cc2cccnc2)C3=O)cc(C(=O)O)c1	nt	nt	-17.8	nt
O=C(CC(Nc1ccc(F)cc1)C(=O)O)c1ccccc1 (configuration not stated)	0.1	4.6	59.8*	86.8*
O=C(NC(=S)/C(=C1\CCCCCN1)[N+](=O)[O-])c1ccccc1	nt	nt	78.5*	nt
COc1cccc(-n2c(SCC(=O)N3CCCCC3)nc3c([nH]c4ccccc43)c2=O)c1	1	4.0	53.7*	-1.9
C/C(=N\Nc1nncc2ccccc12)c1ccc(C(C)(C)C)cc1	nt	nt	13.1	nt
SMILES	FLuc stim CS	PPC-1+TRAIL kill	C8 TRAIL sens	FLuc inh counter
CC(C)CNC(=O)CN(C1CCCCC1)S(C)(=O)=O	1.1	-10.9	4.5	-5.2
O=[N+]([O-])/C=C\c1ccc(N2CCCC2)c(F)c1	1	-0.4	16.8	2.5
CCOC(=O)[C@]12CCC=C1N(Cc1ccc3c(c1)OCO3)C(=O)[C@H](CC(=O)N1CCSCC1)C2	nt	nt	8.3	nt
C/C(=N\NC(=O)c1cc(C)[nH]n1)c1ccc(-c2ccccc2)cc1	nt	nt	2.8	nt
Cc1[nH]c2ccccc2c1/C=N/NS(=O)(=O)c1ccccc1	1.1	13.1	0.4	-6.7
CCc1c(C)[nH]c2c(C)cccc2c1=O	1	3.4	52.0*	-0.5
C(=N\Nc1nc2ccccc2[nH]1)/c1cccs1	0.3	27.2	5.0	68.2*
C=CCn1c(C)cc(C(=O)COC(=O)c2ccc(N)c([N+](=O)[O-])c2)c1C	0.9	13.2	9.1	13.4
Cc1nnc2ccc(-c3ccc(NC(=O)c4ccco4)cc3)nn12	1	25.5	-8.4	-1.9
CC(C)(C)OC(=O)N1CCC(NC(=O)c2[nH]cnc2C(=O)Nc2ccccc2)CC1	nt	nt	-1.9	nt
O=C(Nc1nncs1)c1cc2c(s1)CCC2	0.4	22.0	30.3	62.7*
Cc1cc(CCN2CCC(=O)NC2=O)ccc1OC(C)C	1	9.9	-11.3	-2.4
O=c1c2ccccc2nc2ccc(NCc3cccs3)nn12	0.4	nt	12.7	59.1*
CC(=O)Nc1ccc(S(=O)(=O)NC2(C(F)(F)F)C(=O)Nc3c2c(=O)[nH]c(=O)n3C)cc1 (configuration not stated)	1	1.5	-11.2	-4.6
CCOc1ccc(/C=C2\CCC(C3CCCC3)C2=O)cc1 (configuration not stated)	nt	nt	8.4	nt
Cc1ccc(-n2c(C)cc(C(=O)COC(=O)c3ccc[nH]c3=O)c2C)cc1C	0.4	26.4	37.3	64.8*
